Values after ≈ are worked out from the molar mass of the structure shown. Active and inactive are the calls of the source. The rule behind the calls is not given here.
Assays:
Mycolicibacterium aurum [1] = assay: Inhibition of FAS2 in recombinant Mycobacterium aurum expressing Mycobacterium tuberculosis H37Rv kas operon in fusion Escherichia coli lacZ gene assessed as increase in beta-galactosidase activity at 50 uM incubated for 12 hrs by lacZ reporter gene assay
How it was run: (§1)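 Cells washed, sonicated in PBS pH 7.2; equal Bradford-quantified protein incubated with ONPG (4 mg/ml) 30 min at 37 °C, stopped with Na2CO3, read at 410 nm. Triplicates, experiment repeated twice; isoniazid positive control.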

Mycolicibacterium aurum [2] = assay: Inhibition of FAS2 in recombinant Mycobacterium aurum expressing Mycobacterium tuberculosis H37Rv kas operon in fusion Escherichia coli lacZ gene assessed as increase in beta-galactosidase activity at 100 uM incubated for 12 hrs by lacZ reporter gene assay; how it was run: as §1
Mycolicibacterium aurum [3] = assay: Inhibition of FAS2 in recombinant Mycobacterium aurum expressing hsp60 promoter in fusion Escherichia coli lacZ gene assessed as increase in beta-galactosidase activity at 50 uM incubated for 12 hrs by lacZ reporter gene assay
Mycolicibacterium aurum [4] = assay: Inhibition of FAS2 in recombinant Mycobacterium aurum expressing hsp60 promoter in fusion Escherichia coli lacZ gene assessed as increase in beta-galactosidase activity at 100 uM incubated for 12 hrs by lacZ reporter gene assay
Mycolicibacterium aurum [5] = assay: Growth inhibition of Mycobacterium aurum expressing Mycobacterium tuberculosis H37Rv kas operon in fusion Escherichia coli lacZ gene at 50 uM incubated for 12 hrs; type: functional; settings: read-out: GI
Mycolicibacterium aurum [6] = assay: Growth inhibition of Mycobacterium aurum expressing Mycobacterium tuberculosis H37Rv kas operon in fusion Escherichia coli lacZ gene at 100 uM incubated for 12 hrs; type: functional; settings: read-out: GI
[7] = Toxicity against macrophages incubated for 48 hrs by resazurin dye reduction assay; type: cell-based, Macrophage
How it was run: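 Macrophages from subconfluent monolayers seeded ~1 × 10^6 cells/well in RPMI-1640; compounds 100 to 12.5 µM, 48 h at 37 °C, 5% CO2; resazurin added for 4 h, fluorescence 535/590 nm read against untreated wells as % viability; CC50 taken from viability-versus-concentration plot; triplicates.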

[8] = molecular target: Serine/threonine-protein kinase PknG (Mycobacterium tuberculosis) (UniProt P9WI73); assay: Inhibition of Mycobacterium tuberculosis recombinant PKnG expressed in Escherichia coli BL21 (DE3) cells using myelin basic protein substrate at 100 uM by luciferase activity based ADP-Glo-luminescent kinase assay
How it was run: (§2)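 6-His-PknG from M. tuberculosis genomic DNA cloned into pTriEx4, expressed in E. coli with 0.8 mM IPTG 4 h at 37 °C, purified by Ni2+-NTA then size exclusion. Compounds dissolved in DMSO; assayed with myelin basic protein substrate; ADP formed measured by ADP-Glo luminescence; AX20017 positive control; dose-response series.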

[9] = molecular target: Serine/threonine-protein kinase PknG (Mycobacterium tuberculosis) (UniProt P9WI73); assay: Inhibition of Mycobacterium tuberculosis recombinant PKnG expressed in Escherichia coli BL21 (DE3) cells using myelin basic protein substrate at 12.5 uM by luciferase activity based ADP-Glo-luminescent kinase assay; how it was run: as §2
[10] = test system: Mycobacterium tuberculosis; assay: Growth inhibition of Mycobacterium tuberculosis H37Rv; type: functional
[11] = molecular target: Serine/threonine-protein kinase PknG (Mycobacterium tuberculosis) (UniProt P9WI73); assay: Inhibition of Mycobacterium tuberculosis recombinant PKnG expressed in Escherichia coli BL21 (DE3) cells using myelin basic protein substrate at 50 uM by luciferase activity based ADP-Glo-luminescent kinase assay; how it was run: as §2
[12] = molecular target: Serine/threonine-protein kinase PknG (Mycobacterium tuberculosis) (UniProt P9WI73); assay: Inhibition of Mycobacterium tuberculosis recombinant PKnG expressed in Escherichia coli BL21 (DE3) cells using myelin basic protein substrate at 25 uM by luciferase activity based ADP-Glo-luminescent kinase assay; how it was run: as §2
[13] = molecular target: Serine/threonine-protein kinase PknG (Mycobacterium tuberculosis) (UniProt P9WI73); assay: Inhibition of Mycobacterium tuberculosis recombinant PKnG expressed in Escherichia coli BL21 (DE3) cells using myelin basic protein substrate at 6.25 uM by luciferase activity based ADP-Glo-luminescent kinase assay; how it was run: as §2
[14] = molecular target: Serine/threonine-protein kinase PknG (Mycobacterium tuberculosis) (UniProt P9WI73); assay: Inhibition of Mycobacterium tuberculosis recombinant PKnG expressed in Escherichia coli BL21 (DE3) cells using myelin basic protein substrate at 3.125 uM by luciferase activity based ADP-Glo-luminescent kinase assay; how it was run: as §2

Chain of Serine/threonine-protein kinase PknG (Mycobacterium tuberculosis) (P9WI73 whole entry): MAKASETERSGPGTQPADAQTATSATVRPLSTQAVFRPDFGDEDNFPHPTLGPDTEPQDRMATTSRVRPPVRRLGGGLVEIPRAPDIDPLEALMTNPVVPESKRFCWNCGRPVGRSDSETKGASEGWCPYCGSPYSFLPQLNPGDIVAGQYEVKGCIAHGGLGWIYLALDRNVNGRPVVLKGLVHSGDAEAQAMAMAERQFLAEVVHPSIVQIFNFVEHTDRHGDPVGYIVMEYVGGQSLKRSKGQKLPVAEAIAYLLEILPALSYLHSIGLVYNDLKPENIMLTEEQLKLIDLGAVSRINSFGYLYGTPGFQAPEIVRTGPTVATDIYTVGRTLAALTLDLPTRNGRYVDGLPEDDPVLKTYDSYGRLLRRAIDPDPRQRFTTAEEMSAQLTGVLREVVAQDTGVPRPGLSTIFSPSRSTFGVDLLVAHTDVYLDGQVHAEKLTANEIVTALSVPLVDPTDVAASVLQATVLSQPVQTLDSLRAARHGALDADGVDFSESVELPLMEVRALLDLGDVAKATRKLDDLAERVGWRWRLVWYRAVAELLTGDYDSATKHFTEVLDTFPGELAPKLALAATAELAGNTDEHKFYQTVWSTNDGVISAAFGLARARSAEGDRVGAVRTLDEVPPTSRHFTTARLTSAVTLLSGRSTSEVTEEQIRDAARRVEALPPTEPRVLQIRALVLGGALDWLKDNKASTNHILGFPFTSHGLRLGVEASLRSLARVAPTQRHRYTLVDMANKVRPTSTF

SMILES	inhibition (Mycolicibacterium aurum [1])	inhibition (Mycolicibacterium aurum [2])	inhibition (Mycolicibacterium aurum [3])	inhibition (Mycolicibacterium aurum [4])	inhibition of growth at 50 µM (Mycolicibacterium aurum [5]) [%]	inhibition of growth at 100 µM (Mycolicibacterium aurum [6]) [%]	CC50 at 48 h [7] [µM]	inhibition [8] [%]	inhibition [9] [%]	MIC [10] [µg/mL]	inhibition [11] [%]	inhibition [12] [%]	inhibition [13] [%]	inhibition [14] [%]
CCCCCCn1cc(COc2ccc(C(=O)/C=C/c3c(F)cccc3Cl)c(O)c2)nn1	Active	Active	inactive	inactive	71.6	79.1	> 100							
CCCCCCn1cc(COc2ccc3c(c2)OC(c2ccc(Br)cc2)CC3=O)nn1 (centres undefined)	Active	Active	inactive	inactive	68.9	75.1	20.3							
O=C(/C=C/c1ccccc1)c1ccc(OCc2cn(Cc3ccccc3)nn2)cc1O	Active	Active	inactive	inactive	49.9	88	80							
CCCCCCn1cc(COc2ccc(-c3cc(-c4ccccc4)nc(N)n3)c(O)c2)nn1								23	0	50 (≈ 112 µM)	13	0	0	0
O=C(/C=C/c1c(F)cccc1Cl)c1ccc(OCc2cn(Cc3ccc(Br)cc3)nn2)cc1O	Active	Active	inactive	inactive	53.1	83	65.8							
CCCCCCn1cc(COc2ccc3c(c2)OC(c2ccc(OC)cc2)CC3=O)nn1 (centres undefined)	Active	Active	inactive	inactive	55.9	65.7	57.5							
CC(C)c1ccc(C2CC(=O)c3ccc(OCc4cn(Cc5ccccc5)nn4)cc3O2)cc1 (centres undefined)	Active	Active	inactive	inactive	54.7	79.3	23.8							
